Data: ChEMBL document CHEMBL1287787, “Design and synthesis of disubstituted thiophene and thiazole based inhibitors of JNK” (Bioorg Med Chem Lett, 2010)

What was measured:
[1] = Metabolic stability in mouse liver microsomes assessed as compound remaining after 30 mins; assay type: ADME, Microsome; details: read-out: Stability
Summary of the method: (§1)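 Test compound incubated with mouse or human liver microsomes for 30 min. Read-out is the percent of parent compound remaining at the end of the incubation.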

[2] = target: Mitogen-activated protein kinase 10 (Homo sapiens, UniProt P53779); experiment: Inhibition of recombinant JNK3 after 60 mins by TR-FRET assay
Chain of Mitogen-activated protein kinase 10 (P53779 whole entry): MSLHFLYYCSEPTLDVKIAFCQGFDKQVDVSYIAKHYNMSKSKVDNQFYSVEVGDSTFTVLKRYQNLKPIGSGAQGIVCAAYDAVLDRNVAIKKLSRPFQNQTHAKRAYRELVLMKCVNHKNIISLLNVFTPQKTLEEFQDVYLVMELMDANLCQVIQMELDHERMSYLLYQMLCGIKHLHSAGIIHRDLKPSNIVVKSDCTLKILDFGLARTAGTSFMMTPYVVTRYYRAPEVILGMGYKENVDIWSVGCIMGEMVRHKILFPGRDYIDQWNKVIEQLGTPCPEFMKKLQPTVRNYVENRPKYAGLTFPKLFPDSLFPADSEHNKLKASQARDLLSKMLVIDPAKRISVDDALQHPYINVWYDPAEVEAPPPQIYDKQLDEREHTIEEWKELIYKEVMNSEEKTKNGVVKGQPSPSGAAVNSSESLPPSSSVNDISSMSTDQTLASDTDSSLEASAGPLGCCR

[3] = Metabolic stability in human liver microsomes assessed as compound remaining after 30 mins; assay type: ADME, Microsome; details: read-out: Stability; summary of the method: as §1
[4] = target: Mitogen-activated protein kinase 8 (Homo sapiens, UniProt P45983); experiment: Inhibition of recombinant JNK1 after 60 mins by TR-FRET assay
Chain of Mitogen-activated protein kinase 8 (P45983 whole entry): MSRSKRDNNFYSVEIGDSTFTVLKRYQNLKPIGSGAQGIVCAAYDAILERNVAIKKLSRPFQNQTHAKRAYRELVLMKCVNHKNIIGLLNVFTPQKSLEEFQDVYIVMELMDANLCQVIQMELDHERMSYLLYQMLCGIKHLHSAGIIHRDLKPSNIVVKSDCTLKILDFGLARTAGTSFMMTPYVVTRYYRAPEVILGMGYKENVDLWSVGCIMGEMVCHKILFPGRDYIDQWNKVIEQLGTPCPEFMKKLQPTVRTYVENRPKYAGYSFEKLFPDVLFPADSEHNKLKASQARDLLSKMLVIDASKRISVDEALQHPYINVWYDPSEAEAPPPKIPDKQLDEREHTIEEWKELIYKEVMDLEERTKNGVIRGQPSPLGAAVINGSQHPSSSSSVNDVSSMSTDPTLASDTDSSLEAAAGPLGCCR

[5] = target: Mitogen-activated protein kinase 9 (Homo sapiens, UniProt P45984); experiment: Inhibition of recombinant JNK2 after 60 mins by TR-FRET assay
Chain of Mitogen-activated protein kinase 9 (P45984 whole entry): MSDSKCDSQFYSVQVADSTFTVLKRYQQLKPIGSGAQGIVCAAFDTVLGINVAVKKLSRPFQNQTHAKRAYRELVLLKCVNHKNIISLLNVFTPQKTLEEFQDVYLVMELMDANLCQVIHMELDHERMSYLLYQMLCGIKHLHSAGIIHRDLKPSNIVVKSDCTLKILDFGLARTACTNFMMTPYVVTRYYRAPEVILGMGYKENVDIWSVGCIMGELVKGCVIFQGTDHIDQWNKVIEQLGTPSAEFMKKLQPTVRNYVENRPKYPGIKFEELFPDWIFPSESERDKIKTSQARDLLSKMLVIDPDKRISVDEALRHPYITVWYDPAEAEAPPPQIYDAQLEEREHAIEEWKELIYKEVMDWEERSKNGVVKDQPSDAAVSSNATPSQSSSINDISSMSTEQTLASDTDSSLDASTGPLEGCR

MDR1 = experiment: Permeability from apical to basolateral side of MDCK cells expressing MDR1 after 120 mins; assay type: ADME, cell-based, Canis lupus familiaris; details: dog, read-out: permeability
[6] = target: Mitogen-activated protein kinase 1 (Homo sapiens, UniProt P28482); experiment: Inhibition of recombinant Erk2 after 60 mins by TR-FRET assay
Chain of Mitogen-activated protein kinase 1 (P28482 whole entry): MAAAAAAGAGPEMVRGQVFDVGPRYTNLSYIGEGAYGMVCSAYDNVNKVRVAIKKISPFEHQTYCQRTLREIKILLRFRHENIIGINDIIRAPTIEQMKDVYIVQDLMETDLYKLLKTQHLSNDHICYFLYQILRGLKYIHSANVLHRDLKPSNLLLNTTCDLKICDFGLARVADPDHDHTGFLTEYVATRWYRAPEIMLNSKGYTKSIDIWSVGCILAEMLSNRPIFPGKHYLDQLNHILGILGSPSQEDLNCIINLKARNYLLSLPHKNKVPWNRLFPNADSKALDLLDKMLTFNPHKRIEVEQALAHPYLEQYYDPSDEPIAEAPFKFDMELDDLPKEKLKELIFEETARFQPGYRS

[7] = target: Mitogen-activated protein kinase 14 (Homo sapiens, UniProt Q16539); experiment: Inhibition of recombinant p38alpha after 60 mins by TR-FRET assay
Chain of Mitogen-activated protein kinase 14 (Q16539 whole entry): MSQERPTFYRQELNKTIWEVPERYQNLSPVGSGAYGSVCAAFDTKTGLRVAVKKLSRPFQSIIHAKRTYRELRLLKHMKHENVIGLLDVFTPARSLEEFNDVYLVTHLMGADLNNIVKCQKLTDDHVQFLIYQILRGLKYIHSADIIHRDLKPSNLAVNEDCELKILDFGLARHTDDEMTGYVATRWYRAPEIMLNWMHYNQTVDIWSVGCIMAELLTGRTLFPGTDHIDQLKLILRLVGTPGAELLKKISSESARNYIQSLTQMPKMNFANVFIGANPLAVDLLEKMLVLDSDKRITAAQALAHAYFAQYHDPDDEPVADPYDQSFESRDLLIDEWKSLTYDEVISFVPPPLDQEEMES

SMILES | remaining at 0.5 h [1] | IC50 [2] | remaining at 0.5 h [3] | IC50 [4] | IC50 [5] | Papp A→B at 2 h (MDR1) | IC50 [6] | IC50 [7]
COCCN(C)C(=O)c1sccc1NC(=O)Cc1ccccc1 | – | > 50 µM | – | – | > 50 µM | – | – | –
C=C(C)c1sccc1NC(=O)Cc1ccccc1 | – | > 50 µM | – | – | – | – | – | –
COC(=O)c1sccc1NC(=O)Cc1ccncc1 | – | 17.2 µM | – | 6.6 µM | > 50 µM | – | – | –
COc1ccc(CC(=O)Nc2ccsc2-c2nc(N)n[nH]2)cc1 | 44% | – | 87% | – | 8.7 µM | 24.3 ×10⁻⁶ cm/s | > 50 µM | > 50 µM
COc1ccc(CC(=O)Nc2ccsc2-c2nc(C(F)(F)F)n[nH]2)cc1 | 8% | 5.9 µM | 71% | 3.4 µM | 15 µM | – | > 50 µM | > 50 µM
COc1ccc(CC(=O)Nc2ccsc2-c2cnccn2)cc1 | 0% | 1.5 µM | 0% | 1.1 µM | 5.7 µM | 22.2 ×10⁻⁶ cm/s | > 50 µM | > 50 µM
COCCNC(=O)c1sccc1NC(=O)Cc1ccccc1 | – | 3.8 µM | – | 2.3 µM | > 50 µM | – | – | –
O=C(Cc1ccccc1)Nc1ccsc1CO | – | > 50 µM | – | – | – | – | – | –
COc1ccc(CC(=O)Nc2ccsc2-n2cncn2)cc1 | – | 45.6 µM | – | 43.6 µM | > 50 µM | – | – | –
CC(=O)c1sccc1NC(=O)Cc1ccccc1 | – | 17 µM | – | 6.3 µM | > 50 µM | – | – | –
COC(=O)c1sccc1NC(=O)Cc1ccccc1-c1c[nH]nn1 | – | 12.6 µM | – | 7 µM | 35 µM | – | – | –
NC(=O)c1sccc1NC(=O)Cc1ccccc1 | – | 4.4 µM | – | 2.6 µM | > 50 µM | – | – | –
COC(=O)c1sccc1NC(=O)Cc1ccc(-n2ccnc2)cc1 | – | 1.6 µM | – | 1 µM | > 50 µM | – | – | –
COc1ccc(CC(=O)Nc2ccsc2N2CCOC2=O)cc1 | 26% | 37 µM | 83% | > 50 µM | > 50 µM | 26 ×10⁻⁶ cm/s | – | –
COc1ccc(CC(=O)Nc2ccsc2-c2c[nH]c(C)n2)cc1 | 0% | 27 µM | 17% | 23.4 µM | > 50 µM | 33.8 ×10⁻⁶ cm/s | > 50 µM | > 50 µM
COC(=O)c1sccc1NC(=O)Cc1ccccc1 | – | 2.7 µM | – | 0.7 µM | 22.8 µM | – | – | –
C/C(=N/O)c1sccc1NC(=O)Cc1ccccc1 | – | 29 µM | – | – | – | – | – | –
COC(=O)c1sccc1NC(=O)Cc1ccc(-c2ccncc2)cc1 | – | 0.69 µM | – | 0.46 µM | > 50 µM | – | – | –
CCOC(=O)c1sccc1NC(=O)Cc1ccccc1 | – | 0.7 µM | – | 0.3 µM | 46.6 µM | – | – | –
CC(C)OC(=O)c1sccc1NC(=O)Cc1ccccc1 | – | 1.4 µM | – | 0.5 µM | 47.7 µM | – | – | –
COC(=O)c1sccc1NC(=O)Cc1cccs1 | – | – | – | – | 21.4 µM | – | – | –
COC(=O)c1sccc1NC(=O)Cc1ccc(C(F)(F)F)cc1 | – | 6.9 µM | – | 2 µM | > 50 µM | – | – | –
COc1ccc(CC(=O)Nc2ccsc2-c2ncco2)cc1 | 9% | – | 14% | – | 11.9 µM | – | – | –
COC(=O)c1sccc1NC(=O)Cc1ccc(OC)cc1 | – | 1 µM | – | 0.8 µM | 14.1 µM | – | – | –
COc1ccc(CC(=O)Nc2ccsc2-n2nccn2)cc1 | 1% | 1.5 µM | 0% | 0.83 µM | 5 µM | 15 ×10⁻⁶ cm/s | – | –

Now from value to compound:

remaining at 0.5 h [1] | IC50 [2] | remaining at 0.5 h [3] | IC50 [4] | IC50 [5] | Papp A→B at 2 h (MDR1) | IC50 [6] | IC50 [7] | SMILES
1% | 31.5 µM | 1% | 30.3 µM | > 50 µM | – | – | – | Cc1nc(-c2sccc2NC(=O)Cc2cccc3ccccc23)n(C)n1
1% | – | 2% | – | 1.5 µM | – | – | – | Cc1cc(-c2sccc2NC(=O)Cc2cccc3ccccc23)n[nH]1
– | 1.7 µM | – | 2.1 µM | 13.1 µM | – | – | – | COC(=O)c1ccccc1NC(=O)Cc1cccc2ccccc12
0% | 9 µM | 17% | 26.9 µM | > 50 µM | – | – | – | O=C(Cc1cccc2ccccc12)Nc1ccsc1-n1ccnc1
– | 0.61 µM | – | 0.3 µM | 3 µM | – | – | – | COC(=O)c1sccc1NC(=O)Cc1cccc2ncccc12
0% | 2.1 µM | 4% | 1.8 µM | 16.3 µM | – | – | – | Cc1nnc(-c2sccc2NC(=O)Cc2cccc3ccccc23)o1
– | 1.5 µM | – | 0.4 µM | 14.6 µM | – | – | – | COC(=O)c1sccc1NC(=O)Cc1cccc2ccccc12
0% | 42.5 µM | 0% | 24.1 µM | > 50 µM | – | – | – | Cn1ccc(-c2sccc2NC(=O)Cc2cccc3ccccc23)n1
– | 6.5 µM | – | 6.4 µM | 23.6 µM | – | – | – | COC(=O)c1cnccc1NC(=O)Cc1cccc2ccccc12
– | > 50 µM | – | > 50 µM | > 50 µM | – | – | – | COC(=O)c1scnc1NC(=O)Cc1cccc2ccccc12
– | 0.61 µM | – | 0.27 µM | 3.1 µM | – | > 50 µM | > 50 µM | COC(=O)c1sccc1NC(=O)Cc1cccc2cnccc12
0% | – | 5% | – | > 50 µM | – | – | – | O=C(Cc1cccc2ccccc12)Nc1ccsc1-c1cc[nH]n1
– | > 50 µM | – | > 50 µM | > 50 µM | – | – | – | CCOC(=O)c1c(C)nsc1NC(=O)Cc1cccc2ccccc12
1% | 0.92 µM | 11% | 0.53 µM | 3 µM | – | – | – | O=C(Cc1cccc2ccccc12)Nc1ccsc1-c1ncn[nH]1
– | 3.9 µM | – | 0.6 µM | > 50 µM | – | – | – | COC(=O)c1sccc1NC(=O)Cc1ccc2ccccc2c1
1% | 0.55 µM | 1% | 0.25 µM | 2.4 µM | – | – | – | Cc1n[nH]c(-c2sccc2NC(=O)Cc2cccc3ccccc23)n1
– | > 50 µM | – | > 50 µM | > 50 µM | – | – | – | COC(=O)c1nonc1NC(=O)Cc1cccc2ccccc12
– | 0.9 µM | – | 0.89 µM | 9.9 µM | – | – | – | COC(=O)c1cscc1NC(=O)Cc1cccc2ccccc12
– | > 50 µM | – | > 50 µM | > 50 µM | – | – | – | COC(=O)c1nnsc1NC(=O)Cc1cccc2ccccc12
– | > 50 µM | – | – | > 50 µM | – | – | – | Cc1nccnc1NC(=O)Cc1cccc2ccccc12
– | > 50 µM | – | > 50 µM | > 50 µM | – | – | – | Cc1ccncc1NC(=O)Cc1cccc2ccccc12
1% | 5.3 µM | 7% | 3.2 µM | 27.1 µM | – | – | – | O=C(Cc1cccc2ccccc12)Nc1ccsc1-c1nnco1
– | > 50 µM | – | > 50 µM | > 50 µM | – | – | – | COC(=O)c1cccnc1NC(=O)Cc1cccc2ccccc12
– | 5.4 µM | – | 2.1 µM | 26.7 µM | – | > 50 µM | > 50 µM | COC(=O)c1n[nH]cc1NC(=O)Cc1cccc2ccccc12
